Measured values reported in ChEMBL document CHEMBL2010709, “Pinophilins A and B, inhibitors of mammalian A-, B-, and Y-family DNA polymerases and human cancer cell proliferation” (J Nat Prod, 2012).
The source made the active and inactive calls. The calls are words filed in the database; no cut-off is given here.

Legend:
[1] = test system: HeLa; assay: Growth inhibition of human HeLa cells after 24 hrs by WST-1 assay; format: functional
Summary of the method: (§1)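 Cancer cells were grown in McCoy's 5A with 10% FBS and penicillin/streptomycin, 37 °C, 5% CO2. Cells were seeded at 1 × 10^4 per well, cultured 12 h, then given compound (10 mM DMSO stock diluted in medium, 0.5% DMSO) for 24 h. WST-1 was added for 4 h and absorbance read at 450/630 nm. GI50 given as mean ± SE, five independent experiments.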

[2] = target: T1, DNA polymerase delta catalytic subunit (Homo sapiens, UniProt P28340); assay: Inhibition of human DNA polymerase delta assessed as inhibition of incorporation of dTTP into poly(dA)/oligo(dT)18 after 60 mins
T1 sequence (P28340 whole entry): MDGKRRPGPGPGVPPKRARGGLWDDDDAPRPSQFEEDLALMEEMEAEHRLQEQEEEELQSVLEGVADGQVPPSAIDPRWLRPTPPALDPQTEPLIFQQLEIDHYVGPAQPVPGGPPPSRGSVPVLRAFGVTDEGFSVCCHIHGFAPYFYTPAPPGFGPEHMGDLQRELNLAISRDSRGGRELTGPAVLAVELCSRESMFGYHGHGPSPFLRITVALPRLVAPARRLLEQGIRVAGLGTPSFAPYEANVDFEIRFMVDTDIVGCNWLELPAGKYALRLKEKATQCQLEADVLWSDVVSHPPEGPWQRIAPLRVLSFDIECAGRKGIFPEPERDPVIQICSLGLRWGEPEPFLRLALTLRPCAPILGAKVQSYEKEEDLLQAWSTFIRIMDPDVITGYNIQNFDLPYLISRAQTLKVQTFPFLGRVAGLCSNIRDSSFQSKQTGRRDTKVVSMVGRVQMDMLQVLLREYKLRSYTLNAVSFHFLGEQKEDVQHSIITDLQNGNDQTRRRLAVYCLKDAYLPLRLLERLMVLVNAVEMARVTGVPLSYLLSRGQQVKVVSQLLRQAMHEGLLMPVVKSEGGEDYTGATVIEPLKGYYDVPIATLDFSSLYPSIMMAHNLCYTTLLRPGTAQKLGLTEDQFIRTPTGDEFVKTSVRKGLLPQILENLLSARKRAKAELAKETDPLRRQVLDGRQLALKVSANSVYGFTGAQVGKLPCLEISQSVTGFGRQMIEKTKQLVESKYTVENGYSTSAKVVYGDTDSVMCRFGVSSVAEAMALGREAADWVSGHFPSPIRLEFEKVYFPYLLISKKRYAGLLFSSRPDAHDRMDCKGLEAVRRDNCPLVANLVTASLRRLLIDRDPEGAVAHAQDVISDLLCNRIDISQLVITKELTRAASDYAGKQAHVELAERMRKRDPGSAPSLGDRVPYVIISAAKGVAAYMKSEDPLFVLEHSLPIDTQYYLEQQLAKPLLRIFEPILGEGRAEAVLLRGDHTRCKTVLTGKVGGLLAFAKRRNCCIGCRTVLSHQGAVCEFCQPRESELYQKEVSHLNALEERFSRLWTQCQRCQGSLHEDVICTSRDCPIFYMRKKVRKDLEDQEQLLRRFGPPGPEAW
Summary of the method: (§2)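 Compound in DMSO was sonicated for 30 s, then held with enzyme (0.05 units final) at 0 °C for 10 min in 50 mM Tris-HCl pH 7.5, 1 mM DTT, 50% glycerol, 0.1 mM EDTA. The mixture was added to the standard reaction mix with poly(dA)/oligo(dT)18 (A/T = 2/1) and dTTP, 37 °C, 60 min. Activity was relative to no-inhibitor control; mean ± SE, three independent experiments.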

[3] = test system: A549; assay: Growth inhibition of human A549 cells after 24 hrs by WST-1 assay; format: functional; conditions: A549, 24 h; summary of the method: as §1
[4] = Growth inhibition of HDF cells after 72 hrs by WST-1 assay; format: cell-based; conditions: human
Summary of the method: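 Normal cells (HDF, HUVEC) were grown in Eagle's MEM with 4.5 g/L glucose, 10% FCS, 5 mM L-glutamine and penicillin/streptomycin, 37 °C, 5% CO2. Cells were seeded at 1 × 10^4 per well, cultured 12 h, then exposed to compound (0.5% DMSO final) for 72 h. Viability was read by WST-1 at 450/630 nm. GI50 given as mean ± SE of five experiments.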

[5] = Inhibition of calf DNA polymerase alpha assessed as inhibition of incorporation of dTTP into poly(dA)/oligo(dT)18 after 60 mins; design: species or system Bos taurus; summary of the method: as §2
[6] = target: Polynucleotide kinase (Enterobacteria phage T4, UniProt P06855); assay: Inhibition of T4 arnN8l pseT 1 polynucleotide kinase assessed as inhibition of Salmon sperm DNA phosphorylation using [gamma32P]ATP by liquid scintillation counting; design: species or system Tequatrovirus T4
[7] = test system: HCT-116; assay: Cell cycle arrest in human HCT116 cells assessed as accumulation at S-phase at GI50 by tritiated thymidine incorporation assay; format: functional, cell-based
[8] = target: T2, DNA polymerase lambda (Homo sapiens, UniProt Q9UGP5); assay: Inhibition of human recombinant His-tagged DNA polymerase lambda expressed in Escherichia coli assessed as inhibition of incorporation of dTTP into poly(dA)/oligo(dT)18 after 60 mins; summary of the method: as §2
T2 sequence (Q9UGP5 whole entry): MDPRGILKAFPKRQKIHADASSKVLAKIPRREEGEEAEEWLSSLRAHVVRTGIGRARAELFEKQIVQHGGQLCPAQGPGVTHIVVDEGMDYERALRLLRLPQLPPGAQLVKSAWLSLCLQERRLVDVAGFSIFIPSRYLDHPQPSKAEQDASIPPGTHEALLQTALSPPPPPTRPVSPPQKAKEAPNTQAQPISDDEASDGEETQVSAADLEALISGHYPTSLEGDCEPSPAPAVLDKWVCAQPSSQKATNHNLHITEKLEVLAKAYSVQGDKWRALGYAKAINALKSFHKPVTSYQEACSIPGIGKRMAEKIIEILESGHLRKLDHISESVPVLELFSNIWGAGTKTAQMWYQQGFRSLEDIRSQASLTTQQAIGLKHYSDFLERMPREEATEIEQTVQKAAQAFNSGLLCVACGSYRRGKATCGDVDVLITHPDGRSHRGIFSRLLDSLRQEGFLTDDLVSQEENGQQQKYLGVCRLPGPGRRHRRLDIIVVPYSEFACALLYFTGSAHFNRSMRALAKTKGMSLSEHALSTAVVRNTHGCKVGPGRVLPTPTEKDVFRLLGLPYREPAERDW

[9] = test system: NUGC-3; assay: Growth inhibition of human NUGC3 cells after 24 hrs by WST-1 assay; format: functional; conditions: NUGC-3, 24 h; summary of the method: as §1
[10] = Non-competitive inhibition of calf DNA polymerase alpha using ploy(dA)/oligo(dT)18 as substrate by Dixon plot analysis; design: species or system Bos taurus
Summary of the method: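 Kinetics ran in the standard pol assay at 37 °C for 60 min. Either poly(dA)/oligo(dT)18 (A/T = 2/1) or dTTP was varied, with inhibitor at 0, 10, 20 and 30 μM. Km and Vmax came from Lineweaver–Burk plots and Ki from Dixon plots. Pol α was purified from calf thymus by immunoaffinity chromatography.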

Polynucleotide kinase, sequence (P06855 whole entry, looked up): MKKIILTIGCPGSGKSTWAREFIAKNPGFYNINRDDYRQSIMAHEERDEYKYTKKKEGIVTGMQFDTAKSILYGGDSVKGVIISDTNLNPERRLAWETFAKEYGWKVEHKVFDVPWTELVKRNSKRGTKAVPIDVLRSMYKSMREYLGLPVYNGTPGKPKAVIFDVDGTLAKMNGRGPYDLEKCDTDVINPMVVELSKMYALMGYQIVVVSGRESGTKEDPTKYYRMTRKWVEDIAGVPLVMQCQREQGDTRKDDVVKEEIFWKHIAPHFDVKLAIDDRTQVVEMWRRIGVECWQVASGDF

Compound | GI50 [1] [µM] | IC50 [2] [µM] | GI50 [3] [µM] | GI50 at 72 h [4] [µM] | IC50 [5] [µM] | IC50 [6] [µM] | Activity [7] | IC50 [8] [µM] | GI50 [9] [µM] | Ki [10] [µM]
C/C=C/C1=CC2=CC(=O)[C@@](C)(O)[C@@H](OC(=O)c3c(C)cc(O)cc3O)[C@@H]2CO1 | 68.8 | 68 | 65.7 | > 200 | 63.2 | > 200 | Active | > 200 | 66.4 | –
C/C=C/C1=CC2=CC(=O)[C@@](C)(OC(=O)c3c(C)cc(O)cc3O)[C@@H](O)[C@@H]2CO1 [PINOPHILIN A] | 55.6 | 54.5 | 52.5 | > 200 | 49.1 | > 200 | Active | > 200 | 54.7 | 13.8
Cc1cc(O)cc(O)c1C(=O)O[C@H]1[C@@H]2COC(/C=C/CO)=CC2=CC(=O)[C@@]1(C)O [PINOPHILIN B] | 99 | 96.4 | 93.1 | > 200 | 89.5 | > 200 | Active | > 200 | 96.8 | –
